Test results as given in ChEMBL document CHEMBL1125082, “Synthesis and antimalarial activity of (+)-deoxoartemisinin” (J Med Chem, 1990).
≈ marks a conversion by molar mass, not a printed value.

What was measured:
Plasmodium berghei [1] = assay: Antimalarial activity against Plasmodium berghei infected mice (Mus musculus) at 20 mg/kg dose; n=5; type: functional
Outline: (§1)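 Mice infected intraperitoneally on day 0 with 5.98×10^5 P. berghei-parasitized cells. A single subcutaneous dose in peanut oil was given on day 3, at 640, 320, 160, 80, 40 or 20 mg/kg. Blood films were taken on day 6, then every 7 days to day 60. Mice surviving 60 days counted as cured. Activity meant survival over twice that of infected untreated controls.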

Plasmodium berghei [2] = assay: Antimalarial activity against Plasmodium berghei infected mice (Mus musculus) at 320 mg/kg dose; n=5; type: functional; outline: as §1
Plasmodium berghei [3] = assay: Antimalarial activity against Plasmodium berghei infected mice (Mus musculus) at 640 mg/kg dose; n=5; type: functional; outline: as §1
Plasmodium berghei [4] = assay: Antimalarial activity against Plasmodium berghei infected mice (Mus musculus) at 160 mg/kg dose; n=5; type: functional; outline: as §1
Plasmodium berghei [5] = assay: Antimalarial activity against Plasmodium berghei infected mice (Mus musculus) at 80 mg/kg dose;n=5; type: functional; outline: as §1
Plasmodium falciparum [6] = assay: In vitro antimalarial activity against chloroquine-resistant Plasmodium falciparum W2 (Indochina); type: functional, organism-based
Outline: (§2)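 Semiautomated microdilution over a 64-fold dilution range, with DMSO stock diluted in medium with 10% plasma. Parasites at 0.5% parasitemia and 1.5% hematocrit, 37°C under 5% O2/5% CO2/90% N2 for 24 h. Tritiated hypoxanthine added for a further 18–20 h and incorporation read by scintillation. IC50 from nonlinear regression of concentration–response curves.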

Plasmodium berghei [7] = assay: Antimalarial activity against Plasmodium berghei infected mice (Mus musculus) at 40 mg/kg dose; n=5; type: functional; outline: as §1
Plasmodium falciparum [8] = assay: In vitro antimalarial activity against mefloquine-resistant Plasmodium falciparum D6 (Sierra Leone); type: functional, organism-based; outline: as §2
Plasmodium berghei [9] = assay: Antimalarial activity against Plasmodium berghei infected mice (Mus musculus) at 320 mg/kg dose; active in 2 of 5; type: functional; outline: as §1
Plasmodium berghei [10] = assay: Antimalarial activity against Plasmodium berghei infected mice (Mus musculus) at 160 mg/kg dose; active in 2 of 5; type: functional; outline: as §1

Row | SMILES | No. of mice cured (Plasmodium berghei [1]) | No. of mice cured (Plasmodium berghei [2]) | No. of mice cured (Plasmodium berghei [3]) | No. of mice cured (Plasmodium berghei [4]) | No. of mice cured (Plasmodium berghei [5]) | IC50 (Plasmodium falciparum [6]) | No. of mice cured (Plasmodium berghei [7]) | IC50 (Plasmodium falciparum [8]) | No. of mice cured (Plasmodium berghei [9]) | No. of mice cured (Plasmodium berghei [10])
1 | C[C@@H]1CC[C@H]2[C@@H](C)C(=O)O[C@@H]3O[C@@]4(C)CC[C@@H]1[C@]32OO4 [ARTEMISININ] | 0 | 0 | 5 | 0 | 0 | 1.21 ng/mL (≈ 4.29 nM) | 0 | 2.33 ng/mL (≈ 8.25 nM) |  | 
2 | C[C@@H]1CC[C@H]2[C@@H](C)CO[C@@H]3OC4(C)CC[C@@H]1[C@]32O4 (single isomer, unassigned) |  |  |  |  |  | 250 ng/mL (≈ 991 nM) |  | 250 ng/mL (≈ 991 nM) |  | 
3 | C[C@@H]1CC[C@H]2[C@@H](C)CO[C@@H]3OC4(C)CC[C@@H]1[C@]32OO4 (single isomer, unassigned) [DEOXOARTEMISININ] | 0 |  | 5 |  | 0 | 0.15 ng/mL (≈ 0.559 nM) | 0 | 0.58 ng/mL (≈ 2.16 nM) | 2 | 0
4 | CCO[C@H]1O[C@@H]2O[C@@]3(C)CC[C@H]4[C@H](C)CC[C@@H]([C@H]1C)[C@@]24OO3 [ARTEMOTIL] |  |  |  |  |  | 0.16 ng/mL (≈ 0.512 nM) |  | 0.87 ng/mL (≈ 2.78 nM) |  | 
5 | C[C@@H]1CC[C@H]2[C@@H](C)C(O)O[C@@H]3OC4(C)CC[C@@H]1[C@]32OO4 (single isomer, unassigned) |  |  |  |  |  | 0.04 ng/mL (≈ 0.141 nM) |  | 0.11 ng/mL (≈ 0.387 nM) |  | 
